Data taken from ChEMBL document CHEMBL1641392, “Triterpenes from Garcia parviflora. Cytotoxic evaluation of natural and semisynthetic friedelanes” (J Nat Prod, 2010).

Key:
Format in all cases: functional, cell-based
K562 = assay: Cytotoxicity against human K562 cells after 48 hrs by sulforhodamine B assay
Summary of the method: (§1)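 Cells (NCI source) in RPMI-1640 with 10% FBS and antibiotics, 37 °C, 5% CO2. Seeded at 5 × 10^4 cells/mL (K562, MCF-7), 7.5 × 10^4 (U251, PC-3, SKLU-1), or 10 × 10^4 (HCT-15). After 24 h, DMSO-dissolved compounds added for 48 h. Fixed with cold TCA, stained with 0.4% SRB, Tris-extracted, read at 515 nm. IC50 from linear regression of dose-response curves.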

SK-LU-1 = assay: Cytotoxicity against human SK-LU-1 cells after 48 hrs by sulforhodamine B assay; summary of the method: as §1
MCF7 = assay: Cytotoxicity against human MCF7 cells after 48 hrs by sulforhodamine B assay; summary of the method: as §1
PC-3 = assay: Cytotoxicity against human PC3 cells after 48 hrs by sulforhodamine B assay; summary of the method: as §1
U-251 = assay: Cytotoxicity against human U251 cells after 48 hrs by sulforhodamine B assay; conditions: U-251, 48 h; summary of the method: as §1
HCT-15 = assay: Cytotoxicity against human HCT15 cells after 48 hrs by sulforhodamine B assay; conditions: HCT-15, 48 h; summary of the method: as §1

| SMILES | Activity (K562) | Activity (SK-LU-1) | Activity (MCF7) | Activity (PC-3) | IC50 (U-251) [µM] | IC50 (HCT-15) [µM] |
| --- | --- | --- | --- | --- | --- | --- |
| C[C@H]1C(=O)C=C[C@@H]2[C@]1(C)CC[C@H]1[C@@]2(C)CC[C@@]2(C)[C@@H]3CC(C)(C)CC[C@]3(C)CC[C@]12C | Not toxic | Not toxic | Not toxic | Not toxic | – | – |
| C=C[C@@H]1[C@@](C)([C@@H](C)C(=O)O)CC[C@H]2[C@@]1(C)CC[C@@]1(C)[C@@H]3CC(C)(C)CC[C@]3(C)CC[C@]21C | Not toxic | Not toxic | Not toxic | Not toxic | 36.8 | – |
| C[C@H]1OC(=O)CC[C@@H]2[C@]1(C)CC[C@H]1[C@@]2(C)CC[C@@]2(C)[C@@H]3CC(C)(C)CC[C@]3(C)CC[C@]12C [FRIEDELIN-3,4-LACTONE] | Not toxic | Not toxic | Not toxic | Not toxic | 17.1 | – |
| CC(=O)O[C@H]1CC[C@]2(C)[C@H]3CC[C@]4(C)C(=CC[C@@]5(C(=O)O)CCC(C)(C)C[C@H]54)[C@]3(C)CC[C@H]2C1(C)C [ACETYL ALEURITOLIC ACID] | Not toxic | Not toxic | Not toxic | Not toxic | 8.4 | – |
| CC1(C)CC[C@]2(C)CC[C@]3(C)[C@H]4CC[C@@]5(C)[C@@H](CC[C@H](O)[C@@H]5C(=O)O)[C@]4(C)CC[C@@]3(C)[C@@H]2C1 | Not toxic | Not toxic | Not toxic | Not toxic | – | – |
| C[C@H]1/C(=N/O)C[C@@H](O)[C@@H]2[C@]1(C)CC[C@H]1[C@@]2(C)CC[C@@]2(C)[C@@H]3CC(C)(C)CC[C@]3(C)CC[C@]12C | Not toxic | Not toxic | Not toxic | Not toxic | – | – |
| CC(=O)O[C@H]1C[C@@H](OC(C)=O)[C@@H]2[C@](C)(CC[C@H]3[C@@]2(C)CC[C@@]2(C)[C@@H]4CC(C)(C)CC[C@]4(C)CC[C@]32C)[C@H]1C | Not toxic | Not toxic | Not toxic | Not toxic | – | – |
| C[C@H]1[C@@H](O)C[C@@H](O)[C@@H]2[C@]1(C)CC[C@H]1[C@@]2(C)CC[C@@]2(C)[C@@H]3CC(C)(C)CC[C@]3(C)CC[C@]12C | Not toxic | Not toxic | Not toxic | Not toxic | 22.8 | – |
| CC1(C)CC[C@]2(C)CC[C@]3(C)[C@H]4CC[C@@]5(C)[C@@H](C=CC(=O)[C@@]5(C)O)[C@]4(C)CC[C@@]3(C)[C@@H]2C1 | Not toxic | Not toxic | Not toxic | Not toxic | – | 41.8 |
| C[C@H]1C(=O)CC(=O)[C@@H]2[C@]1(C)CC[C@H]1[C@@]2(C)CC[C@@]2(C)[C@@H]3CC(C)(C)CC[C@]3(C)CC[C@]12C | Not toxic | Not toxic | Not toxic | Not toxic | – | – |
| C[C@H]1NC(=O)C[C@@H](O)[C@@H]2[C@]1(C)CC[C@H]1[C@@]2(C)CC[C@@]2(C)[C@@H]3CC(C)(C)CC[C@]3(C)CC[C@]12C | Not toxic | Not toxic | Not toxic | Not toxic | – | – |
| CC(=O)O[C@H]1C[C@@H](O)[C@@H]2[C@](C)(CC[C@H]3[C@@]2(C)CC[C@@]2(C)[C@@H]4CC(C)(C)CC[C@]4(C)CC[C@]32C)[C@H]1C | Not toxic | Not toxic | Not toxic | Not toxic | – | – |
| C[C@H]1OC(=O)C[C@@H](O)[C@@H]2[C@]1(C)CC[C@H]1[C@@]2(C)CC[C@@]2(C)[C@@H]3CC(C)(C)CC[C@]3(C)CC[C@]12C | Not toxic | Not toxic | Not toxic | Not toxic | – | – |
| C[C@H]1C(=O)C[C@@H](O)[C@@H]2[C@]1(C)CC[C@H]1[C@@]2(C)CC[C@@]2(C)[C@@H]3CC(C)(C)CC[C@]3(C)CC[C@]12C | Not toxic | Not toxic | Not toxic | Not toxic | – | – |
